Most compounds without a hit are left out; they make up all but 3.3% or so of the library.
ABCB1 block: inhibitors of human ABCB1 transporter, ABCG2 counter-screen; P08183; CCRF-Adr cells, JC-1 efflux, flow cytometry; inhibition, % at 6.6 µM; 190,000 tested, 0.067% active; in the data active = inhibition above about 40%;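 note: 0% = vehicle and 100% = reference inhibitor; higher value means more JC-1 retained so stronger ABCB1 efflux block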
ROMK mod: human ROMK K+ channel modulation, primary screen; Tet-inducible ROMK, thallium flux fluorescence; actives lie on both sides; 130,000 tested, 2% active; B-score at 10 µM; P48048;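 active = signal ratio slope over the read window, or its plate-corrected B-score, at least 3 SD from the plate mean, either direction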;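 note: B-score of the F/F0 ratio slope over 7 to 12 s after thallium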
ABCG2 inh: inhibitors of human ABCG2 transporter, ABCB1 counter-screen | IgMXP3 cells, JC-1 efflux, flow cytometry | inhibition, % at 6.6 µM | 190,000 tested, 0.1% active | AID 1325;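 active = inhibition above 80%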;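 note: 0% = DMSO and 100% = nicardipine control wells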
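Assay system – ABCG2 IgMXP3 and barcoded ABCB1 CCRF-Adr cell mix · Input – 3 million cells/mL in well · Reagent – JC-1 fluorescent substrate · Compound – single test compound dose, 6.6 µM final · Timing – 10 min exposure at 25 °C with rotation, no wash · Detection – flow cytometry of retained JC-1 fluorescence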
PMI act: phosphomannose isomerase (human) activation | P34949 | purified human PMI, coupled resazurin fluorescence, 20 min; active compounds read high; 1 = vehicle control, 0 substrate-free wells | activation factor at 20 µM | 190,000 tested, 0.005% active;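 active = activation factor of 2 or more at 20 µM, relative to plate controls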
PMI act hi M6P: increases human PMI activity with near-saturating mannose 6-phosphate. P34949. coupled PMI enzyme assay, resazurin fluorescence, 20 min; active compounds read high; 1 = untreated enzyme, 0 = substrate-free blank. activation factor at 20 µM. 190,000 tested, 0.34% active;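 active = activation factor of 2 or more at 20 µM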
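assay system = human phosphomannose isomerase with PGI, G6PDH, diaphorase coupling enzymes | quantity = 15 ng/mL PMI | incubation = enzyme reaction with compound 20 min at room temperature | medium = HEPES pH 7.4 buffer with MgCl2 and Tween-20 | compound dosing = one concentration, 20 µM, in 1% DMSO | measured by = Diaphorase-driven resazurin-to-resorufin fluorescence, excitation 544, emission 590 nm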
Cl transport mod: modulates chloride dependent transport by human KCC2. AID 1456. 190,000 tested, 2.2% active. KCC2 cells, thallium flux FluoZin-2 fluorescence. B-score of Tl+ flux slope (higher = more flux/activation; lower = inhibition) at 10 µM. Q9H2X9;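 active = thallium flux slope and its plate-corrected score both differing from the plate sample mean at a set confidence after two filtering rounds, in either direction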;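 note: slope of fluorescence scaled to starting intensity during 10 to 20 s after thallium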
Target sequence (Q9H2X9 whole entry, looked up): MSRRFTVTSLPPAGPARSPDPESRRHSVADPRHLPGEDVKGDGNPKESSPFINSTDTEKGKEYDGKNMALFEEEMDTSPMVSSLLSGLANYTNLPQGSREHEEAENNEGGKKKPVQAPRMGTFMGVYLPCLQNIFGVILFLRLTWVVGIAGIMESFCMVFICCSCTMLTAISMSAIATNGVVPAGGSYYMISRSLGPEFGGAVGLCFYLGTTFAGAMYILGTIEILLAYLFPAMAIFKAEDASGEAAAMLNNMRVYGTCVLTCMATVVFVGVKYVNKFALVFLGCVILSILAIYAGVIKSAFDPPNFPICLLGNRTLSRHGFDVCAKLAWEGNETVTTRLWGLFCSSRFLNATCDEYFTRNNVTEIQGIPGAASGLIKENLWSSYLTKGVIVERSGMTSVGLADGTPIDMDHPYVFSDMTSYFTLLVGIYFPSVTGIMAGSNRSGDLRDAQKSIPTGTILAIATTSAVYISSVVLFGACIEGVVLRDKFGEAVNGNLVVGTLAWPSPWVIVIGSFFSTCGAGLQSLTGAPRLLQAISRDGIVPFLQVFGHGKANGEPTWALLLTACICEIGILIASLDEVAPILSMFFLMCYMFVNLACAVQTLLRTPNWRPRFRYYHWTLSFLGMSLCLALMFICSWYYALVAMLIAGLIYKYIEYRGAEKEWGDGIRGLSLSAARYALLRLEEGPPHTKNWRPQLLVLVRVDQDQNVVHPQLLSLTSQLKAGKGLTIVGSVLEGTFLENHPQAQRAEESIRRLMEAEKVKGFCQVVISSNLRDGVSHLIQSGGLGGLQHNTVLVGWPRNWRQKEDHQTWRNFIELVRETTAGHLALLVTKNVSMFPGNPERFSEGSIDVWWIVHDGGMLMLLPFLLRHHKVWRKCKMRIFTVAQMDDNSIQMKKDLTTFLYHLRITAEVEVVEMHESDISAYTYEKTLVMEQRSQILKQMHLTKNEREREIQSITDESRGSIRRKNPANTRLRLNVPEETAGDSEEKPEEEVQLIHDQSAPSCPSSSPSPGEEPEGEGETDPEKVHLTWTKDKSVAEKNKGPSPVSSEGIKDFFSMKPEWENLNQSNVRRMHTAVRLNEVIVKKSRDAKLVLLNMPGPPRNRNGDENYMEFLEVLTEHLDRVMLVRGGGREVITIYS
KCC2 sec1: confirmation of human KCC2 transport modulators; AID 1713; HEK293-KCC2, thallium flux, FluoZin2 fluorescence; active compounds read high; 3,700 tested, 15% active; normalised thallium flux (F/F0 slope) at 10 µM; shares compounds with Cl transport mod;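 active = thallium flux slope above the same plate's solvent-only control mean plus 3 SD; inconclusive = the two replicate wells disagree; inactive = no significant difference from solvent-only control wells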
KCC2 bumet counter: thallium flux persisting under bumetanide in KCC2 cells, counter-screen secondary assay. shares compounds with Cl transport mod. HEK293-KCC2 + bumetanide/ouabain, thallium flux FluoZin2; active compounds read high. normalized thallium flux at 10 µM. 3,700 tested, 49% active. AID 1714;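 active = thallium entry rate above the same plate's blocked-transporter control wells by more than 3 SD; inconclusive = the two repeat wells disagree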;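 note: raw slope of fluorescence over initial fluorescence between 10 and 20 s after thallium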
KCC2 sec2: KCC2 (human) modulation, second secondary assay; shares compounds with Cl transport mod; HEK293-KCC2, thallium flux FluoZin2 fluorescence; actives lie on both sides; F/F0 rise rate, 10–20 s post-thallium; normalized thallium flux at 10 µM; 3,700 tested, 23% active; AID 1715;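 active = thallium flux slope more than 3 SD above or below the plate's solvent-only control mean, mostly below; inconclusive = the two repeat wells disagreed; inactive = no significant shift from solvent-only controls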;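 note: raw slope with 0.1% DMSO as baseline and bumetanide as block control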
HEK counter1: counter-screen for KCC2 modulators: effect in parental HEK293 cells; thallium flux FluoZin2, ouabain; baseline-ratio fluorescence slope, 10–20 s after thallium; 3,700 tested, 46% active; shares compounds with Cl transport mod; AID 1716; thallium flux rate (normalised fluorescence) at 10 µM;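 active = thallium flux rate significantly above the same plate's solvent-only control wells, beyond their mean plus 3 SD; inconclusive = the two replicate wells gave conflicting results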
KCC2 ouabain: modulates human KCC2 on retest with ouabain. shares compounds with Cl transport mod. HEK293-KCC2, thallium flux FluoZin2 fluorescence; bidirectional: low = inhibitor, high = activator. raw Tl+ flux slope (below DMSO = inhibition, above = activation) at 10 µM. 3,700 tested, 48% active. AID 1717;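 active = thallium flux slope beyond 3 SD from same-plate DMSO control mean in most replicates, usually higher, sometimes lower; inconclusive = repeat tests gave conflicting results; inactive = no significant difference from controls in most replicates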;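 note: slope of initial-normalized fluorescence between seconds 10 and 20 after thallium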
HEK293 Tl flux2: counter-screen for KCC2 modulators: effect in parental HEK293 cells; shares compounds with Cl transport mod; thallium flux FluoZin-2 fluorescence slope; thallium flux slope at 10 µM; 3,700 tested, 33% active;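 active = thallium flux slope above the same plate's solvent-control mean plus 3 SD in both duplicate wells; inconclusive = duplicate wells that disagreed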;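 note: run without ouabain in cells lacking the KCC2 cotransporter; slope of fluorescence scaled to its starting value between 10 and 20 s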
An asterisk follows results filed as active; ? = inconclusive; . = no result shown.

SMILES | ABCB1 block | ROMK mod | ABCG2 inh | PMI act | PMI act hi M6P | Cl transport mod | KCC2 sec1 | KCC2 bumet counter | KCC2 sec2 | HEK counter1 | KCC2 ouabain | HEK293 Tl flux2
CC(C)Cc1csc(NC(=O)c2ccc(Cl)cc2)c1C(=O)O | 0 | . | 11 | 0.9 | 1 | 5.2* | 0.0091 | 0.032* | 0.029 | 0.018* | ? | ?
CCCN1CCC(NC(=S)Nc2cccc(Cl)c2Cl)CC1 | 1 | -0.052 | 5 | 1 | 1.1 | -0.074 | . | . | . | . | . | .
CN1/C(=C\C(=S)NC(=O)c2cccc(Br)c2)C(C)(C)c2ccccc21 | 0 | . | -1 | 1.3 | 1.8 | 4.6* | 0.01 | 0.014* | 0.035 | ? | ? | 0.012
CCOc1ccc2c(c1)C(=NNC(=O)c1ccncc1)c1cc(OCC)ccc1-2 | 0 | 1.2 | 0 | 0.8 | 0.8 | 30* | 0.015* | 0.033* | 0.032 | 0.018* | 0.079* | 0.012*
COc1cccc(CN(C)CC(=O)NC(=O)NCc2ccccc2)c1 | 1 | . | 1 | 1 | 0.9 | 0.56 | . | . | . | . | . | .
CCc1nnc(NC(=O)c2c(OC)cccc2OC)s1 | -1 | . | -6 | 0.9 | 1 | 1.2 | . | . | . | . | . | .
Cc1ccccc1NC1=NCC(c2ccc([N+](=O)[O-])cc2)S1 (configuration not stated) | 2 | -1.2 | 15 | 0.9 | 0.6 | 0.63 | . | . | . | . | . | .
Cc1cc(NC(=S)NC(=O)c2ccco2)c2ccccc2n1 | -1 | 0.84 | 1 | 1 | 1 | 29* | ? | 0.084* | 0.066* | 0.056* | 0.071* | 0.058*
O=C(Nc1cccnc1)c1ccc(S(=O)(=O)N2CCCCCC2)cc1 | 0 | 0.4 | 2 | 1 | 1 | -0.58 | . | . | . | . | . | .
CCC(C)c1ccc(NC(=S)NCc2ccccc2OC)cc1 (configuration not stated) | 1 | -0.32 | 4 | 0.9 | 0.9 | -0.66 | . | . | . | . | . | .
S=C(NCc1cccs1)Nc1ccc(Br)cc1Cl | 1 | -1 | 11 | 0.9 | 1 | 4.7* | 0.0075 | 0.0095* | 0.031 | 0.011* | 0.018 | 0.012*
Cc1cccc(/N=C/c2c(O)n(Cc3ccc4c(c3)OCO4)c(=O)c3ccccc23)n1 | 1 | 0.11 | 2 | 1 | 0.9 | 0.075 | . | . | . | . | . | .
Cc1cc(C#N)c2ccccc2n1 | 0 | . | 3 | 1 | 1.1 | 0.59 | . | . | . | . | . | .
CCCn1nnc(NC(=O)c2ccc(F)cc2)n1 | 0 | . | 0 | 1 | 1 | -4.1* | ? | ? | 0.03 | 0.007 | 0.024 | 0.01
CCn1c(COc2ccc(=O)n(-c3ccccc3)n2)nnc1SC | 0 | -0.1 | 0 | 1.1 | 1.2 | 0.79 | . | . | . | . | . | .
Cc1cc(C)cc(-n2ccnc2SCC(=O)O)c1 | 0 | 0.0076 | -2 | 1.1 | 1 | 0.012 | . | . | . | . | . | .
COc1ccc(NC(=O)CSc2nnc(Cc3ccccc3)o2)c(OC)c1 | 1 | 0.64 | 2 | 1 | 1 | -3.9* | 0.0071 | 0.0052 | 0.029 | ? | 0.014* | 0.0098
O=C(OCn1ncc(Cl)c(Cl)c1=O)c1cccc(C(F)(F)F)c1 | 0 | . | 2 | 1 | 1 | . | 0.0092 | ? | 0.033 | 0.0059* | 0.015* | 0.012
CCCCc1n[nH]c(=S)n1Cc1ccc(Cl)cc1 | 0 | -0.49 | -1 | 1 | 1 | 4.2* | 0.0088 | 0.017* | 0.034 | 0.0094* | 0.022 | 0.011
COc1cc(C)c(C)cc1S(=O)(=O)N1CCN(Cc2ccccc2)CC1 | 1 | -1.3 | 1 | 1 | 0.9 | . | 0.0054 | 0.005 | 0.025* | 0.0067 | ? | 0.011
O=C(NNC(=O)c1ccccc1Cl)c1ccccc1Cl | . | . | . | . | . | 0.16 | . | . | . | . | . | .
Cc1noc(/C=C/N(C)C)c1S(=O)(=O)N(C)CC(=O)NC1CCCCC1 | 1 | . | 2 | 1 | 1 | -7.1* | 0.01 | 0.0072 | 0.03 | ? | ? | 0.01
Cc1nc(C(=O)NNC(=O)c2cccc(Cl)c2)c(C(F)(F)F)o1 | . | . | . | . | . | 11* | 0.013* | 0.019* | 0.033 | ? | 0.023 | 0.011*
CCOc1ccc(C2NC(=O)C(C#N)=C(S)N2c2ccc(C)cc2)cc1OC (configuration not stated) | 0 | 0.28 | 0 | 1 | 1.1 | . | . | . | . | . | . | .
CN(Cc1ccccc1)S(=O)(=O)c1ccc(Cl)c(C(=O)NCCc2ccccn2)c1 | 1 | 0.53 | 1 | 1.1 | 1.1 | -4.4* | 0.0073 | 0.005 | 0.018* | 0.0068 | 0.012* | 0.0092
Cc1cc(/C=C2/C(=O)N(C)C(=S)N2C)c(C)n1C1CC1 | 0 | -1 | 2 | 0.8 | 0.7 | -0.046 | . | . | . | . | . | .
O=C(CN1C(=O)C2CC=CCC2C1=O)OCCN1C(=O)c2ccccc2C1=O (configuration not stated) | 1 | -0.17 | 1 | 0.9 | 0.9 | -0.15 | . | . | . | . | . | .
Cc1ccccc1-n1c(-c2csc3ccccc23)n[nH]c1=S | 0 | 0.073 | -1 | 1 | 1 | 15* | 0.016* | 0.045* | 0.031 | 0.015* | 0.043* | ?
COc1ccc(OC)c(CN2CCN(c3ccccc3OC)CC2)c1 | 0 | . | 1 | 0.9 | 1 | 8.8* | 0.0058 | 0.0051 | 0.031 | 0.0081 | 0.019 | 0.011
O=C(NCCc1cn2ccccc2n1)c1cc(COc2c(F)cccc2F)on1 | 1 | . | 3 | . | . | -4* | ? | ? | ? | 0.0079 | 0.016* | 0.0097

Screens (PubChem)
